Data on nine compounds can be found in ChEMBL document CHEMBL1148290, “Synthesis of flexible sulfur-containing heteroarotinoids that induce apoptosis and reactive oxygen species with discrimination between malignant and benign cells” (2004).

Common to all, as to assay type: functional
The test system of test [1] is SK-OV-3. The test can be described thus: Efficacy is growth inhibition activity at 10 uM concentration relative to the maximum activity observed for 4-HPR with SK-OV-3 cell line. The method in brief: (§1)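 Cells seeded at 1000 cells/well; next day retinoids added from DMSO stocks (DMSO ≤0.01% final; solvent-only controls) to final 1, 4, 7 and 10 μM, handled under subdued light. After 3 days, living cells quantitated by MTS/PMS reduction read at OD490 in linear range (0.1–0.6); triplicate wells averaged, percent growth inhibition calculated versus solvent controls.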

Test [2] has as its system SK-OV-3. The test can be described thus: Potency of compound was determined from ability to inhibit the growth of ovarian carcinoma SK-OV-3 cell line. The procedure, abridged:
as §1

In test [3] the test system is Caov-3 cell line. Kind of test: Potency of compound was determined from ability to inhibit the growth of ovarian carcinoma cell line Caov-3. The method in brief:
as §1

For test [4], the system named is OVCAR-3. The test can be described thus: Efficacy is growth inhibition activity at 10 uM concentration relative to the maximum activity observed for 4-HPR with OVCAR-3 cell line. The procedure, abridged:
as §1

In test [5] the test system is Caov-3 cell line. The test can be described thus: Efficacy is growth inhibition activity at 10 uM concentration relative to the maximum activity observed for 4-HPR with Caov-3 cell line. The procedure, abridged:
as §1

Test [6] deals with OVCAR-3. The test can be described thus: Potency of compound was determined from ability to inhibit the growth of ovarian carcinoma OVCAR-3 cell line. The method in brief:
as §1

Consider `CCOC(=O)c1ccc(NC(=O)Nc2ccc3c(c2)C(C)(C)CC(C)(C)S3)cc1`, for which the values for the Efficacy in the test on SK-OV-3 [1], with OVCAR-3 [4] and with Caov-3 cell line [5] were 71.8%, 160.4% and 63.7%, respectively. The results for the Potency with SK-OV-3 [2], with Caov-3 cell line [3] and in the test on OVCAR-3 [6] were 4.1 µM, 7 µM and 3.9 µM, respectively.

In the case of `Cc1cc2c(cc1/N=C(\S)Nc1ccc(S(N)(=O)=O)cc1)C(C)(C)CC(C)(C)S2`, the Efficacy in the test with SK-OV-3 [1] worked out at 67.7%; in the test on OVCAR-3 [4] it was 90%; in the test with Caov-3 cell line [5] it was 30.3%. Further, the Potency was determined as 6.9 µM with SK-OV-3 [2], 0.9 µM in the test with Caov-3 cell line [3] and 4.4 µM in the test on OVCAR-3 [6].

Take `CCOC(=O)c1ccc(NC(=O)Nc2cc3c(cc2C)SC(C)(C)CC3(C)C)cc1`: the Efficacy worked out at 75.7% with SK-OV-3 [1], 107% in the test on OVCAR-3 [4] and 54.9% with Caov-3 cell line [5]. Moreover, the Potency with SK-OV-3 [2] stood at 7.2 µM; in the test on Caov-3 cell line [3] it was 10.2 µM; with OVCAR-3 [6], 4.7 µM.

Regarding `CC1(C)CC(C)(C)c2cc(N/C(S)=N/c3ccc(S(N)(=O)=O)cc3)ccc2S1`, the Efficacy worked out at 50.5% with SK-OV-3 [1], 74.1% with OVCAR-3 [4] and 16.7% in the test on Caov-3 cell line [5]. Besides, the Potency was determined as 7.8 µM with SK-OV-3 [2], 7 µM in the test with Caov-3 cell line [3] and 4.4 µM in the test on OVCAR-3 [6].

Take `CCOC(=O)c1ccc(N/C(S)=N/c2ccc3c(c2)C(C)(C)CC(C)(C)S3)cc1`: the Efficacy is 64.9% in the test with SK-OV-3 [1], 133.8% with OVCAR-3 [4] and 38.1% with Caov-3 cell line [5]. The results for the Potency with SK-OV-3 [2], in the test on Caov-3 cell line [3] and with OVCAR-3 [6] were 3.9 µM, 4.6 µM and 3.9 µM, respectively.

As to `CCOC(=O)c1ccc(N/C(S)=N/c2cc3c(cc2C)SC(C)(C)CC3(C)C)cc1`, the Efficacy in the test with SK-OV-3 [1] came out at 85.4%; in the test with OVCAR-3 [4], 114.4%; in the test with Caov-3 cell line [5] it was 37.4%. The Potency in the test with SK-OV-3 [2] stood at 4.4 µM; in the test on Caov-3 cell line [3] it was 4 µM; with OVCAR-3 [6], 4.4 µM.

`Cc1cc([N+](=O)[O-])ccc1/N=C(\S)Nc1ccc2c(c1)C(C)(C)CC(C)(C)S2`: the Efficacy with SK-OV-3 [1] was 78.4%; in the test on OVCAR-3 [4] it was 149.5%; in the test on Caov-3 cell line [5], 52.1%. Also, the Potency came out at 3.9 µM with SK-OV-3 [2], 7.4 µM in the test on Caov-3 cell line [3] and 3.7 µM with OVCAR-3 [6].

On to `CC1=C(/C=C/C(C)=C/C=C/C(C)=C/C(=O)Nc2ccc(O)cc2)C(C)(C)CCC1` [FENRETINIDE], for which the Efficacy with SK-OV-3 [1], with OVCAR-3 [4] and in the test on Caov-3 cell line [5] was 100% in each case. The Potency turned out to be 8.2 µM in the test on SK-OV-3 [2], 3.7 µM in the test with Caov-3 cell line [3] and 6.9 µM in the test on OVCAR-3 [6].

Turning to `CC1(C)CC(C)(C)c2cc(NC(=S)Nc3ccc([N+](=O)[O-])cc3)ccc2S1` [SHETA-2], the Efficacy with SK-OV-3 [1] was found to be 69.1%; in the test on OVCAR-3 [4], 155.2%; with Caov-3 cell line [5] it was 89.2%. The Potency with SK-OV-3 [2] was found to be 0.2 µM; with Caov-3 cell line [3], 3.7 µM; in the test on OVCAR-3 [6], 1 µM.
